Data as given in ChEMBL document CHEMBL1131607, “Synthesis of 7-arylmorphinans. Probing the "address" requirements for selectivity at opioid delta receptors” (J Med Chem, 1998).

Key:
[1] = molecular target: Delta-type opioid receptor (Mus musculus) (UniProt P32300); test: Inhibition of [D-Ala2,D-Leu5]-enkephalin (DADLE) activity in the electrically stimulated mouse vas deferens
Outline: (§1)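 Antagonism in electrically stimulated smooth muscle, hydrochloride salts. Test ligand 100 nM preincubated for 15 min before the standard agonist: DADLE (δ) in mouse vas deferens, morphine (μ) and ethylketazocine (κ) in guinea pig ileal longitudinal muscle. IC50 ratio = agonist IC50 with test compound / control agonist IC50. Ke (nM) = [antagonist]/(IC50 ratio − 1).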

Cavia porcellus [2] = species: Cavia porcellus; test: (§2) Compound was tested for opioid agonist activity in the electrically stimulated guinea pig ileal longitudinal muscle(GPI); format: functional, Muscle tissue
Outline: (§3)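 Electrically stimulated guinea pig ileal longitudinal muscle or mouse vas deferens, hydrochloride salts. Weak agonists tested at a single 1 μM concentration, reported as percent of maximal response (±SE). Full agonists run at four to six concentrations to give a concentration-response curve compared with a standard agonist in the same tissue. IC50 = agonist concentration giving half-maximal response; a negative value means enhanced twitch amplitude.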

Mus musculus [3] = species: Mus musculus; test: (§4) Compound was tested for opioid agonist activity in the electrically stimulated mouse vas deferens(MVD); format: functional; outline: as §3
[4] = molecular target: Kappa-type opioid receptor (Cavia porcellus) (UniProt P41144); test: Antagonist activity against electrically stimulated guinea pig ileum Opioid receptor kappa 1; format: functional, tissue-based; outline: as §1
Sequence of Kappa-type opioid receptor (Cavia porcellus) (P41144 whole entry): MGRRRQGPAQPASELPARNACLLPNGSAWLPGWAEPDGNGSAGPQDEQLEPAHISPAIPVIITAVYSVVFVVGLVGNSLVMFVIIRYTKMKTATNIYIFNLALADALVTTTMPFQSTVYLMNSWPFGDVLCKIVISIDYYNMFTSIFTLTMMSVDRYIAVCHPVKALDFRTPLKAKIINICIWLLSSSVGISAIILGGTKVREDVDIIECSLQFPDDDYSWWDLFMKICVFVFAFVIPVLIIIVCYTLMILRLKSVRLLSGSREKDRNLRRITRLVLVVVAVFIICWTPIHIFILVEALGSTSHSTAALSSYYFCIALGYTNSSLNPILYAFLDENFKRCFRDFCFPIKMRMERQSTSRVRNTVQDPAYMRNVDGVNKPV

[5] = molecular target: Mu-type opioid receptor (Cavia porcellus) (UniProt P97266); test: Compound was tested for opioid antagonist activity in the electrically stimulated GPI preparation, against morphine (Opioid receptor mu 1); format: functional; outline: as §1
Sequence of Mu-type opioid receptor (Cavia porcellus) (P97266 whole entry): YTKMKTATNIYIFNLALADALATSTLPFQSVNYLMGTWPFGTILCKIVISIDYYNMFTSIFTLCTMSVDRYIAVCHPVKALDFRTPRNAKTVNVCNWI

Mus musculus [6] = species: Mus musculus; test: as §4; format: functional, organism-based; outline: as §3
Cavia porcellus [7] = species: Cavia porcellus; test: as §2; format: functional, organism-based; settings: Muscle tissue; outline: as §3

Sequence of Delta-type opioid receptor (Mus musculus) (P32300 whole entry): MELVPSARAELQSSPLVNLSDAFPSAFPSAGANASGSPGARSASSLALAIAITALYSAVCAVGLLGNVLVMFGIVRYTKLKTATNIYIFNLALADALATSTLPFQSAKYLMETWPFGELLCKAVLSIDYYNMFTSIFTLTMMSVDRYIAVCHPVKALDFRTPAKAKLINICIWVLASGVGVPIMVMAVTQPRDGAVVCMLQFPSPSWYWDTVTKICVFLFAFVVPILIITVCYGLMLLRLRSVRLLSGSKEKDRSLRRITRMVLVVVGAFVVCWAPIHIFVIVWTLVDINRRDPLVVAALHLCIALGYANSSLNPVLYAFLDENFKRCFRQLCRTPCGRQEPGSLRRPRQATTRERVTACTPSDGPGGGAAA

| SMILES | IC50 ratio [1] | Ke (Cavia porcellus [2]) [nM] | Ke (Mus musculus [3]) [nM] | Max response (Cavia porcellus [2]) [%] | Max response (Mus musculus [3]) [%] | IC50 ratio [4] | IC50 ratio [5] | IC50 (Mus musculus [6]) [nM] | IC50 (Cavia porcellus [7]) [nM] |
| --- | --- | --- | --- | --- | --- | --- | --- | --- | --- |
| O=[N+]([O-])c1cccc([C@H]2CC3[C@H]4Cc5ccc(O)c6c5[C@@]3(CCN4C3CC3)[C@@H](O6)[C@H]2O)c1 (some centres not stated) | 4.17 |  |  |  |  |  |  |  |  |
| Oc1ccc2c3c1O[C@H]1c4[nH]c5ccccc5c4C[C@@]4(O)[C@@H](C2)N(CC2CC2)CC[C@]314 [NALTRINDOLE] |  | 29 | 0.13 |  |  |  |  |  |  |
| CN1CC[C@]23c4c5ccc(O)c4O[C@H]2C(=O)[C@@H](c2ccccc2)C[C@H]3[C@H]1C5 | 0.97 |  |  | 53.9 | 29.2 | 0.75 | 1.05 |  |  |
| CN1CC[C@]23c4c5ccc(O)c4O[C@H]2[C@@H](O)[C@@H](c2ccccc2)CC3[C@H]1C5 (some centres not stated) |  |  |  | 23.2 |  | 1.9 | 1.85 | 178 |  |
| CN1CC[C@]23c4c5ccc(O)c4O[C@H]2[C@@H](O)[C@@H](c2ccc(Br)cc2)CC3[C@H]1C5 (some centres not stated) | 1.17 |  |  | 10 | 15.2 | 1.76 | 1.2 |  |  |
| CC(=O)O[C@H]1[C@@H](c2ccccc2)CC2[C@H]3Cc4ccc(O)c5c4[C@@]2(CCN3C)[C@H]1O5 (some centres not stated) | 1.02 |  |  | 24 | 34.3 | 1.08 | 0.9 |  |  |
| O=C1[C@@H](c2ccccc2)C[C@H]2[C@H]3Cc4ccc(O)c5c4[C@@]2(CCN3C2CC2)[C@H]1O5 | 17.6 |  |  |  |  |  |  |  |  |
| Oc1ccc2c3c1O[C@H]1[C@@H](O)[C@@H](c4ccccc4)CC4[C@@H](C2)N(C2CC2)CC[C@@]341 (some centres not stated) | 3.03 |  |  |  |  |  |  |  |  |
| CN1CC[C@]23c4c5ccc(O)c4O[C@H]2C(=O)C(c2ccccc2)(c2ccccc2)CC3[C@H]1C5 (some centres not stated) | 2.34 |  |  | 9.7 | 5.4 | 1.01 | 1.69 |  |  |
| CN1CC[C@]23c4c5ccc(O)c4O[C@H]2[C@@H](O)[C@@H](c2cccc([N+](=O)[O-])c2)CC3[C@H]1C5 (some centres not stated) | 0.99 |  |  | 49.3 | 56.1 | 1.05 | 0.34 |  |  |
| CC(=O)O[C@H]1[C@@H](c2ccccc2)CC2[C@H]3Cc4ccc(O)c5c4[C@@]2(CCN3C2CC2)[C@H]1O5 (some centres not stated) | 6.38 |  |  |  | 21.1 |  |  |  | 118 |
